# Screens (PubChem BioAssay)
# PKA-R1A act = activators of PKA-R1A holoenzyme, primary screen, biochemical, fluorescence polarization, Cy5-IP20, bovine R1A, mouse PKAc; cAMP-dependent protein kinase type I-alpha regulatory subunit (Bos taurus) + …; PKA-R1A dissociation; scaled: DMSO 0%, 113 µM cGMP 100%; activation, % at 11.4 µM; hit rate 0.083% among 340,000; AID 504707, 2011;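 active means percent activation above the mean of all tested compounds plus 3 SD, cut at about 19% in these data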;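 further: higher means more PKAc released from R1A so a rise in polarization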
# CCR6 antagonist = CCR6 receptor antagonists, primary screen, cell-based, CHO-K1, luminescence, beta-arrestin, uHTS; C-C chemokine receptor type 6 (Homo sapiens), P51684; CHO-K1 CCR6 PathHunter beta-arrestin, CCL20-stimulated; inhibition, % at 20 µM; hit rate 0.49% among 340,000; AID 493098, 2011;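 active means compounds whose inhibition of the agonist-driven luminescence signal at 20 µM reaches about 50%, limit read from the data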;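 further: cells stimulated with CCL20 at 14 nM final; plate controls were DMSO with CCL20 for no effect and DMSO without agonist for full effect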
# CXCR6 block = CXCR6 receptor inhibitors, primary screen, cell-based, beta-arrestin, luminescence, CHO-K1 PathHunter, 1536-well | C-X-C chemokine receptor type 6 (Homo sapiens), O00574 | inhibition, % at 20 µM | hit rate 0.36% among 360,000; in the data active means inhibition above about 34%, passing the limit was not always enough;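 further: antagonist mode with CXCL16 agonist at 10 nM final; 0% = 10 nM CXCL16 with DMSO and 100% = unstimulated wells without agonist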
# PKA-R2B act = activators of PKA-R2B holoenzyme, primary screen, biochemical, fluorescence polarization, Cy5-IP20, human | cAMP-dependent protein kinase catalytic subunit beta (Homo sapiens) + cAMP-dependent … | PKA-R2B holoenzyme dissociation; R2B truncated from residue 108, S112A mutant; 0% DMSO only, 100% 113 µM cGMP | AID 504700, 2011 | activation, % at 11.4 µM | hit rate 0.079% among 340,000;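 active means activation above a cutoff set at the mean over all compounds plus 3 SD, cut at about 18% in these data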;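 further: higher means more holoenzyme dissociation and a rise in polarization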
# Target sequence (P31323 whole entry, looked up, other chains not shown, the tested form may be a part): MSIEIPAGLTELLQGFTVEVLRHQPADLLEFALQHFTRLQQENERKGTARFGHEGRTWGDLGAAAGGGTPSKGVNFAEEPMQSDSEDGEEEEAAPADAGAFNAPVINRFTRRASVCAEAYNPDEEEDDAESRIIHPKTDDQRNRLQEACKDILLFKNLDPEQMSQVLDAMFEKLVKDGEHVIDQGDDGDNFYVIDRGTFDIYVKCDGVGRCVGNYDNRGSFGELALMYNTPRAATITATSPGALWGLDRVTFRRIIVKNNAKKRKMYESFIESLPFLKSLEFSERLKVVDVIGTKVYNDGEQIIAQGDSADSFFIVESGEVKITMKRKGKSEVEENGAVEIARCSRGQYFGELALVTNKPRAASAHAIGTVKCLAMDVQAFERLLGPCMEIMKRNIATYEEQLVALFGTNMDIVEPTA
# APJ antag = antagonists of human apelin receptor APJ, primary screen, CHO-K1 cells, beta-arrestin complementation, luminescence. P35414. inhibition, % at 20 µM. hit rate 0.32% among 330,000. AID 2521, 2010;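 active means inhibition above about 40% at 20 µM, limit read from the data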;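 further: cells challenged with 10 nM apelin-13 agonist together with compound; plate controls were apelin-13 plus DMSO wells for no effect and DMSO wells lacking apelin-13 for full effect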
# APJ agonist = agonists of human apelin receptor APJ, primary screen, CHO-K1 cells, PathHunter beta-arrestin, luminescence; P35414; 0% DMSO wells, 100% apelin; activation, % at 20 µM; hit rate 0.11% among 330,000; AID 2520, 2010;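 active means activation more than six SD over the plate average, tested at 20 µM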;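 further: 0% = DMSO alone and 100% = apelin-13 at 10 nM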
#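 Assay system: CHO-K1 APJ beta-arrestin complementation cell line / Compound: single test compound dose, 20 µM final, 1% DMSO / Times: overnight seeding, 90 min compound at 25 °C, 1 h detection / Technique: beta-gal luminescence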
# CXCR6 confirm = CXCR6 receptor antagonists, confirmation, cell-based, single concentration, beta-arrestin, luminescence | AID 602409, 2012 | shares compounds with CXCR6 block | inhibition, % at 20 µM | hit rate 65% among 700 | CHO-K1 CXCR6 PathHunter beta-arrestin;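 active means mean inhibition over four retests above 40%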;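 further: receptor stimulated with 10 nM CXCL16 agonist; beta-galactosidase fragment complementation upon beta-arrestin recruitment to receptor; plate controls were CXCL16 plus DMSO for no effect and DMSO without CXCL16 for full effect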
# Numbers without * were called inactive; nt = not tested or not shown. Hits are enriched below; roughly 0.88% of the tested compounds scored in any of these assays.
SMILES,PKA-R1A act,CCR6 antagonist,CXCR6 block,PKA-R2B act,APJ antag,APJ agonist,CXCR6 confirm
Cc1ccccc1S(=O)(=O)NC(=O)C1(C)CCN1C(=O)CC1CCCCC1 (stereo not given),nt,nt,4,nt,nt,nt,nt
CC1=C(CO)C(=O)OC([C@@H](C)C2CC[C@H]3C4C[C@H]5O[C@]56[C@@H](O)C=CC(=O)[C@]6(C)C4CC[C@]23C)C1 (stereo not given in full),4,41,44*,1,nt,nt,48*
CN(C)/C=C/c1oc2ccc(O)cc2c1[N+](=O)[O-],-16,61*,42*,-1,49*,-7,66*
CC(=O)Oc1ccc(/C=N/NC2=NS(=O)(=O)c3ccccc32)cc1,4,11,-3,1,15,-2,nt
Cn1c(SCC(=O)NNC(=O)c2ccc(Cl)cc2)nnc1-c1cccnc1,9,3,-6,-9,18,-3,nt
O=S(=O)(c1ccc(SCCOc2ccc(F)cc2)nc1)N1CCCC1,-15,28,-7,-9,4,-6,nt
O=C(NC(=S)Nc1ccc([N+](=O)[O-])cc1)c1ccco1,5,nt,42*,4,nt,nt,40
COc1ccc(C(=O)NNC(=S)NC(=O)c2ccco2)cc1,7,42,15,-15,21,-5,nt
C[C@@H]1CC[C@H](Cc2ccc(-n3cccc3)cc2)N1C(=O)OC(C)(C)C,-10,nt,53*,-12,nt,nt,10
O=C(COc1ccc(Br)cc1Cl)NC(=S)N1CCc2ccccc21,-21,44,57*,-5,12,-4,53*
O=S(c1ccccc1O)S(=O)c1ccccc1O (stereo not given),4,6,1,-3,nt,nt,nt
COc1ccc(COC[C@H](C)[C@H](O)[C@@H](C)[C@H]2OC(=O)[C@@H]2C)cc1,-13,1,-8,9,9,-1,nt
COc1cncc(C#Cc2ccccn2)c1,nt,nt,1,nt,nt,nt,nt
CCOC(=O)CNS(=O)(=O)c1ccc(S(=O)(=O)N2CCCC2)cc1,-4,-25,-6,0,8,0,nt
S=C(Nc1ccccc1)c1ccccn1,-1,nt,56*,-3,9,-7,79*
COc1cc(Cn2c3ccc(NC(=O)CC(C)C(F)(F)F)cc3c(=O)n2C)ccc1F (stereo not given),nt,nt,3,nt,nt,nt,nt
Cc1ccc(F)c([C@H]2[C@@H]3C=CCC[C@@]3(C)C(=O)N2Cc2ccccc2)c1,-10,12,-2,4,14,3,nt
CC1=NN(/C(=N\c2nnc(C)s2)Nc2ccc(C(C)(C)C)cc2)[C@H](c2ccc(C)cc2)S1,-11,27,40*,-11,25,-6,19
COc1ccc(-c2c(C(=O)c3ccccc3)[nH]c(N)c2C(=O)c2ccc(Br)cc2)cc1OC,nt,nt,61*,nt,nt,nt,65*
CC(=O)Nc1ccc(S(=O)(=O)N(C)CC(=O)N/N=C/c2ccc(C(=O)O)cc2)cc1,-4,-6,88*,5,-10,-1,-3
O=C(Nc1ccccc1)Nc1ncc(C(F)(F)F)cc1Cl,-2,nt,2,1,nt,nt,nt
Cc1ccc(P(=O)(c2ccc(C)cc2)[C@@H](NC(c2ccccc2)c2ccccc2)c2ccccc2)cc1,nt,nt,41*,nt,nt,nt,41*
CC1(C)OC(=O)C2=C(C[C@@H](CCc3ccccc3)O[C@H]2CCc2cccc(Cl)c2)O1,nt,nt,1,nt,nt,nt,nt
Cc1ccccc1NC(=S)NC(=O)c1cncc(Br)c1,-4,50,25,-7,24,-6,nt
COc1ccc(/C=N/N2CCOCC2)cc1Cn1nc(C)c([N+](=O)[O-])c1C,0,5,-2,-4,12,-5,nt
SMILES,PKA-R1A act,CCR6 antagonist,CXCR6 block,PKA-R2B act,APJ antag,APJ agonist,CXCR6 confirm
Nc1nc(COc2ccccc2)cs1,11,-13,59*,-6,14,-4,3
Cc1cc(OC(=O)Cc2cccc3ccccc23)c([N+](=O)[O-])c(=O)[nH]1,-7,-9,39*,3,5,-5,-2
O=C(NCc1ccccc1)C1c2ccccc2OCC(=O)N1CCc1c[nH]c2ccccc12 (stereo not given),nt,nt,-3,nt,nt,nt,nt
CC(C(=O)OCC(=O)c1ccc(Br)cc1)N1C(=O)C2C3C=CC(C3)C2C1=O (stereo not given),-6,6,21,11,-3,-4,nt
Cc1ccc(-c2cc(C(=O)NCCCn3ccnc3)c3ccccc3n2)s1,6,5,72*,11,-15,-2,-9
CN(C)S(=O)(=O)c1cc(C(=O)O)c(NC2CCCCC2)cc1Cl,7,-16,1,-8,-10,-3,nt
C=CC[C@H](CC(=O)N(CCO)Cc1ccccc1)C(=O)NC[C@H](OC(=O)[C@@H](CC=C)CC(=O)OC(C)(C)C)c1ccccc1,-12,29,51*,-14,16,-7,40
CC(=O)N(C)c1ccc(N=NC2C(=O)N(C(N)=S)N=C2C)cc1 (stereo not given),-15,21,10,-22,-1,-3,nt
Cc1c(CCCl)c(Cl)n2c(nc3ccccc32)c1C#N,-2,63*,44*,0,nt,nt,40
COc1ccc(-c2c(C(=O)c3ccccc3)[nH]c(N)c2C(=O)c2ccccc2)cc1OC,nt,nt,42*,nt,nt,nt,41*
CCCCC[C@@H](C)N1C[C@@H](COCc2ccccc2)Oc2cc(N3CC[C@H](N(C)C)C3)ccc2S1(=O)=O,nt,nt,15,nt,nt,nt,nt
Cc1ccc(NC(=O)c2nc(S(=O)(=O)Cc3ccccc3C)ncc2Cl)cc1C,-5,61*,50*,-4,21,-3,60*
O=c1[nH]c(SCc2ccc(Cl)cc2)nc2ccccc12,-6,-9,82*,-1,19,-3,15
CC(=O)Oc1c(/C=C(\C#N)C(N)=O)[nH]c2ccccc12,1,36,42*,5,nt,nt,16
O=C1CN(S(=O)(=O)c2cc(Br)ccc2Br)CCN1,-5,8,-6,-6,5,-2,nt
Cc1cc(=O)oc(C)c1C(=O)N1CCN(c2ccc(F)cc2)CC1,-4,3,-6,-8,-5,-3,nt
COc1cccc(-c2csc(N3CCN(C(=O)Nc4ccccc4OC)CC3)n2)c1,-7,-7,68*,4,-5,-4,-8
c1ccc(C[C@H]2CN=C(Nc3ccccc3)N2CC2CCCC2)cc1,nt,nt,2,nt,nt,nt,nt
N#CC(C#N)=C1C=CC=CN1/C(=C\c1ccccc1Cl)C(=O)c1ccccc1,-4,116*,93*,-15,nt,nt,82*
CCOC(=O)C1(Cc2ccc(Cl)cc2)CCN(Cc2ccon2)CC1,-9,4,70*,-9,19,-1,5
